Data published in ChEMBL document CHEMBL3808334, “Synthesis and in vitro evaluation of novel triazine analogues as anticancer agents and their interaction studies with bovine serum albumin” (Eur J Med Chem, 2016).

Experiments:
[1] = system: A498; experiment: Growth inhibition of human A498 cells incubated for 48 hrs by sulforhodamine B assay; format: functional; conditions: A498, 48 h
In short: (§1)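 Five-dose assay: five concentrations from 10-fold or ½-log serial dilutions. Cells are plated at 5,000–40,000 per well according to doubling time, grown 24 h, then exposed 48 h at 37 °C, 5% CO₂. Fixed with cold 50% TCA (final addition) for 60 min at 4 °C and stained with 0.4% SRB in 1% acetic acid. Bound dye is solubilized in 10 mM Tris base and read at 515 nm. GI₅₀ is where [(Ti−Tz)/(C−Tz)]×100 = 50, with a time-zero plate as Tz.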

[2] = biological target: Albumin (Bos taurus, UniProt P02769); experiment: Binding affinity to bovine serum albumin assessed as binding constant in emission spectra by Benesie-Hildebrand plot analysis; format: ADME; conditions: cattle, isolated protein
Chain of Albumin (P02769 whole entry): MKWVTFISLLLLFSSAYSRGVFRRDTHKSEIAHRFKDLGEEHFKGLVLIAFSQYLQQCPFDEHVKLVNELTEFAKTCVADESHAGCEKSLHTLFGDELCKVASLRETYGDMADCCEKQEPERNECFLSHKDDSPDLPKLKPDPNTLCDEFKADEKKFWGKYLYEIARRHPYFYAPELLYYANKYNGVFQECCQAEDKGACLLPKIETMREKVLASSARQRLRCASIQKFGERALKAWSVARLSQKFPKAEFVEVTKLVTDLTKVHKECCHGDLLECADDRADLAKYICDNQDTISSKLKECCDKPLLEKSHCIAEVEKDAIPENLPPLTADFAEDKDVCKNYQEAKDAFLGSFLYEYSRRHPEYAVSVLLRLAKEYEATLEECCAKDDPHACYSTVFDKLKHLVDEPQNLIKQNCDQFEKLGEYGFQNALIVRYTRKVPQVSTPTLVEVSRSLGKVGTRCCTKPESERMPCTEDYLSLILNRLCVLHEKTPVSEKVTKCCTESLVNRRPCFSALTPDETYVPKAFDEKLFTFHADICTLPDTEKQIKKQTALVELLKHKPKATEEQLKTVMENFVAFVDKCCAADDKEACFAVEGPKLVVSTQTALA
In short: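 BSA, 10 µM, in 0.1 M phosphate buffer pH 7.4, titrated with compound (0–20 µM per the figure; diluted from 10⁻³ mol L⁻¹ DMSO stocks). Run at 300 K in a 1 cm quartz cell. UV spectra taken 200–800 nm after 5 min equilibration; fluorescence excited at 280 nm, emission 351 nm, slit 10 nm. K is the intercept/slope ratio of a linear fit of 1/(A₀−A) or 1/(F₀−F) vs 1/[compound].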

[3] = Growth inhibition of human breast cancer cells incubated for 48 hrs by sulforhodamine B assay; format: functional; conditions: Cancer cell lines; for CC50: read-out: LC50 (the source's name)
[4] = system: M14; experiment: Growth inhibition of human M14 cells assessed as cell growth at 10^-6 M incubated for 48 hrs by sulforhodamine B assay; format: functional; conditions: M14, 48 h, read-out: Activity
[5] = system: NCI-H322M; experiment: Growth inhibition of human NCI-H322M cells assessed as cell growth at 10^-4 M incubated for 48 hrs by sulforhodamine B assay; format: functional; conditions: read-out: Activity
[6] = system: NCI-H322M; experiment: Growth inhibition of human NCI-H322M cells assessed as cell growth at 10^-5 M incubated for 48 hrs by sulforhodamine B assay; format: functional; conditions: read-out: Activity
[7] = system: SR; experiment: Growth inhibition of human SR cells assessed as cell growth at 10 uM incubated for 48 hrs by sulforhodamine B assay; format: functional; conditions: read-out: Activity
[8] = Growth inhibition of human SNB75 cells assessed as cell growth at 10 uM incubated for 48 hrs by sulforhodamine B assay; format: functional; conditions: SNB-75, 48 h, read-out: Activity
[9] = system: SK-MEL-2; experiment: Growth inhibition of human SK-MEL-2 cells assessed as cell growth at 10^-6 M incubated for 48 hrs by sulforhodamine B assay; format: functional; conditions: SK-MEL-2, 48 h, read-out: Activity
[10] = system: SK-MEL-2; experiment: Growth inhibition of human SK-MEL-2 cells assessed as cell growth at 10^-7 M incubated for 48 hrs by sulforhodamine B assay; format: functional; conditions: SK-MEL-2, 48 h, read-out: Activity
[11] = system: MDA-MB-435; experiment: Growth inhibition of human MDA-MB-435 cells assessed as cell growth at 10^-4 M incubated for 48 hrs by sulforhodamine B assay; format: functional; conditions: MDA-MB-435, 48 h, read-out: Activity
[12] = system: SR; experiment: Growth inhibition of human SR cells assessed as cell growth at 10^-8 M incubated for 48 hrs by sulforhodamine B assay; format: functional; conditions: read-out: Activity
[13] = Growth inhibition of human UACC62 cells assessed as cell growth at 10^-8 M incubated for 48 hrs by sulforhodamine B assay; format: functional; conditions: UACC-62, 48 h, read-out: Activity
[14] = Growth inhibition of human RXF393 cells assessed as cell growth at 10^-6 M incubated for 48 hrs by sulforhodamine B assay; format: functional; conditions: RXF 393, 48 h, read-out: Activity
[15] = system: M14; experiment: Growth inhibition of human M14 cells assessed as cell growth at 10^-7 M incubated for 48 hrs by sulforhodamine B assay; format: functional; conditions: M14, 48 h, read-out: Activity
[16] = system: NCI-H226; experiment: Growth inhibition of human NCI-H226 cells assessed as cell growth at 10^-7 M incubated for 48 hrs by sulforhodamine B assay; format: functional; conditions: NCI-H226, 48 h, read-out: Activity
[17] = system: SK-MEL-5; experiment: Growth inhibition of human SK-MEL-5 cells assessed as cell growth at 10^-4 M incubated for 48 hrs by sulforhodamine B assay; format: functional; conditions: SK-MEL-5, 48 h, read-out: Activity
[18] = Growth inhibition of human UO31 cells assessed as cell growth at 10^-6 M incubated for 48 hrs by sulforhodamine B assay; format: functional; conditions: UO-31, 48 h, read-out: Activity
[19] = Growth inhibition of human SW620 cells assessed as cell growth at 10 uM incubated for 48 hrs by sulforhodamine B assay; format: functional; conditions: SW-620, 48 h, read-out: Activity
[20] = Growth inhibition of human COLO205 cells assessed as cell growth at 10^-7 M incubated for 48 hrs by sulforhodamine B assay; format: functional; conditions: COLO 205, 48 h, read-out: Activity
In short: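 Cells seeded at 5,000–40,000/well according to doubling time and preincubated 24 h at 37 °C, 5% CO2. Time-zero plates were TCA-fixed. DMSO concentrate was diluted in medium with 50 µg/ml gentamicin to give five concentrations (10-fold or ½ log steps), then exposed 48 h. Cells were TCA-fixed, stained with 0.4% SRB and read at 515 nm. Percent growth was taken against time-zero and control; GI50, TGI and LC50 derived.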

[21] = Growth inhibition of human prostate cancer cells incubated for 48 hrs by sulforhodamine B assay; format: functional; conditions: Cancer cell lines; for CC50: read-out: LC50 (the source's name)
[22] = system: ACHN; experiment: Growth inhibition of human ACHN cells assessed as cell growth at 10^-6 M incubated for 48 hrs by sulforhodamine B assay; format: functional; conditions: read-out: Activity; in short: as §1
[23] = Growth inhibition of human SW620 cells assessed as cell growth at 10^-5 M incubated for 48 hrs by sulforhodamine B assay; format: functional; conditions: SW-620, 48 h, read-out: Activity
[24] = system: SK-MEL-5; experiment: Growth inhibition of human SK-MEL-5 cells incubated for 48 hrs by sulforhodamine B assay; format: functional; conditions: SK-MEL-5, 48 h
In short: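 Cells were plated at 5,000–40,000 per well according to doubling time and preincubated 24 h at 37 °C in 5% CO2; time-zero plates were then TCA-fixed. Five concentrations (10-fold or ½-log dilutions, DMSO stock) were incubated 48 h. Cells were TCA-fixed, stained with 0.4% SRB and read at 515 nm. GI50 was taken where [(Ti−Tz)/(C−Tz)]×100 = 50.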

[25] = system: NCI-H23; experiment: Growth inhibition of human NCI-H23 cells assessed as cell growth at 10^-6 M incubated for 48 hrs by sulforhodamine B assay; format: functional; conditions: NCI-H23, 48 h, read-out: Activity
[26] = system: A549; experiment: Growth inhibition of human A549/ATCC cells assessed as cell growth at 10^-4 M incubated for 48 hrs by sulforhodamine B assay; format: functional; conditions: A549, 48 h, read-out: Activity
[27] = read-out: LC50 (the source's name)
[28] = read-out: pLC50 (the source's name) (converted)

Row | SMILES | GI50 ([1]; read-out: GI50) | TGI ([1]; read-out: TGI) | GI50 ([1]; read-out: pGI50 (converted)) | TGI ([1]; read-out: pTGI (converted)) | K [2] | GI50 [3] | TGI [3] | CC50 [3] | growth at 1 µM [4] | growth at 100 µM [5] | growth at 10 µM [6] | growth at 10 µM [7] | growth at 10 µM [8] | growth at 1 µM [9] | growth at 0.1 µM [10] | growth at 100 µM [11] | growth at 0.01 µM [12] | growth at 0.01 µM [13] | growth at 1 µM [14] | growth at 0.1 µM [15] | other results
1 | Fc1ccc(-c2nc(Nc3ccc(-c4nc5ccccc5[nH]4)cc3)nc(N3CCOCC3)n2)cc1 | 1.52 µM | 3.57 µM | 1.51 µM | 3.55 µM | 7.9 ×10⁴ /M | 2.09 µM | 5.55 µM | > 100 µM | 95% | 9% | 16% | 6.01% | -19.2% | 99% | 101% | -42% | 108% | 91% | 24% | 99% | CC50 [1, 27]: 8.42 µM; CC50 [1, 28]: 8.51 µM; growth at 0.1 µM [16]: 111%; growth at 100 µM [17]: -90%; growth at 1 µM [18]: 90%; growth at 10 µM [19]: 3.57%; growth at 0.1 µM [20]: 99%; GI50 [21]: 3.46 µM; TGI [21]: 6.66 µM; CC50 [21]: > 100 µM; growth at 1 µM [22]: 82%; growth at 10 µM [23]: -47%; GI50 ([24]; read-out: GI50): 1.79 µM; CC50 [24, 27]: 6.28 µM; TGI ([24]; read-out: TGI): 3.36 µM; GI50 ([24]; read-out: pGI50 (converted)): 1.78 µM; CC50 [24, 28]: 6.31 µM; TGI ([24]; read-out: pTGI (converted)): 3.39 µM; growth at 1 µM [25]: 85%
2 | Clc1ccc(-c2nc(Nc3ccc(-c4nc5ccccc5[nH]4)cc3)nc(N3CCOCC3)n2)cc1 | 1.69 µM | 3.29 µM | 1.7 µM | 3.31 µM | 4.2 ×10⁷ /M | 0.62 µM | 1.86 µM | > 100 µM | 18% | -22% | -80% | -83.3% | -92.6% | 97% | 92% | -49% | 103% | 94% | -56% | 93% | growth at 100 µM [26]: -53%; growth at 0.1 µM [16]: 106%; growth at 100 µM [17]: -51%; growth at 1 µM [18]: 80%; growth at 10 µM [19]: -74.2%; growth at 0.1 µM [20]: 95%; GI50 [21]: 0.41 µM; TGI [21]: 1.49 µM; CC50 [21]: 4.33 µM; growth at 1 µM [22]: 53%; growth at 10 µM [23]: -79%; GI50 ([24]; read-out: GI50): 1.69 µM; CC50 [24, 27]: 5.79 µM; TGI ([24]; read-out: TGI): 3.13 µM; GI50 ([24]; read-out: pGI50 (converted)): 1.7 µM; CC50 [24, 28]: 5.75 µM; TGI ([24]; read-out: pTGI (converted)): 3.16 µM; growth at 1 µM [25]: 85%
3 | c1ccc2[nH]c(-c3ccc(Nc4nc(N5CCCCC5)nc(N5CCOCC5)n4)cc3)nc2c1 | 1.77 µM | 4.18 µM | 1.78 µM | 4.17 µM | 5.7 ×10⁴ /M | 2.36 µM | 6.72 µM | 92.7 µM | 93% | 10% | 29% | 9.79% | -0.68% | 101% | 102% | -29% | 95% | 96% | 46% | 95% | CC50 [1, 27]: 9.89 µM; CC50 [1, 28]: 10 µM; growth at 100 µM [26]: -12%; growth at 0.1 µM [16]: 84%; growth at 100 µM [17]: -95%; growth at 1 µM [18]: 87%; growth at 10 µM [19]: 5.3%; growth at 0.1 µM [20]: 104%; GI50 [21]: 3.67 µM; TGI [21]: 9.13 µM; CC50 [21]: > 100 µM; growth at 1 µM [22]: 90%; growth at 10 µM [23]: -29%; GI50 ([24]; read-out: GI50): 1.78 µM; CC50 [24, 27]: 6.11 µM; TGI ([24]; read-out: TGI): 3.3 µM; GI50 ([24]; read-out: pGI50 (converted)): 1.78 µM; CC50 [24, 28]: 6.17 µM; TGI ([24]; read-out: pTGI (converted)): 3.31 µM; growth at 1 µM [25]: 91%
